In ChEMBL document CHEMBL3124907:

Experiments:
[1] = biological target: T1, 5-hydroxytryptamine receptor 2C (Homo sapiens) (UniProt P28335); test: Inhibition of 5-HT2C receptor (unknown origin) at 10 uM by radioligand binding assay relative to control
T1 sequence (whole entry): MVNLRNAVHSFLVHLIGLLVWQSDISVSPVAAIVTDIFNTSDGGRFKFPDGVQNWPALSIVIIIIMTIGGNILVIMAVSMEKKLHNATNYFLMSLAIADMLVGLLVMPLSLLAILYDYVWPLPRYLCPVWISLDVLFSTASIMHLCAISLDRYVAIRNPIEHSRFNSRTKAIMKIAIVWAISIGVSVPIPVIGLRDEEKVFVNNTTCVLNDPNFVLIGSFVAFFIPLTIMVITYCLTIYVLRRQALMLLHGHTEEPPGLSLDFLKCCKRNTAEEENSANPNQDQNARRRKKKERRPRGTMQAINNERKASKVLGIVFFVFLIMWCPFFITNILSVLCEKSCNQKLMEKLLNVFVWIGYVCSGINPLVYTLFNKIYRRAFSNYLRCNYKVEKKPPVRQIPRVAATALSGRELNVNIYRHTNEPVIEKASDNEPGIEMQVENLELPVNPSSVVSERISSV

[2] = biological target: 5-hydroxytryptamine receptor 2B (Homo sapiens) (UniProt P41595); test: Inhibition of 5-HT2B receptor (unknown origin) at 10 uM by radioligand binding assay relative to control
[3] = biological target: 5-hydroxytryptamine receptor 2A (Homo sapiens) (UniProt P28223); test: Inhibition of 5-HT2A receptor (unknown origin) at 10 uM by radioligand binding assay relative to control
[4] = biological target: 5-hydroxytryptamine receptor 1D (Homo sapiens) (UniProt P28221); test: Inhibition of 5-HT1D receptor (unknown origin) at 10 uM by radioligand binding assay relative to control
[5] = biological target: Alpha-1B adrenergic receptor (Homo sapiens) (UniProt P35368); test: Inhibition of alpha1B adrenergic receptor (unknown origin) at 10 uM by radioligand binding assay relative to control
[6] = biological target: Glutamate [NMDA] receptor (Homo sapiens) (UniProt Q05586+Q12879+Q13224+O15399+O60391+Q14957+Q8TCU5); test: Inhibition of NMDA receptor (unknown origin) at 10 uM by radioligand binding assay relative to control
[7] = biological target: Sodium-dependent serotonin transporter (Homo sapiens) (UniProt P31645); test: Inhibition of SERT (unknown origin) at 10 uM by radioligand binding assay relative to control
[8] = biological target: 5-hydroxytryptamine receptor 7 (Homo sapiens) (UniProt P34969); test: Inhibition of 5-HT7 receptor (unknown origin) at 10 uM by radioligand binding assay relative to control
[9] = biological target: Muscarinic acetylcholine receptor M2 (Homo sapiens) (UniProt P08172); test: Inhibition of muscarinic M2 receptor (unknown origin) at 10 uM by radioligand binding assay relative to control
[10] = biological target: 5-hydroxytryptamine receptor 1B (Homo sapiens) (UniProt P28222); test: Inhibition of 5-HT1B receptor (unknown origin) at 10 uM by radioligand binding assay relative to control
[11] = biological target: Histamine H3 receptor (Homo sapiens) (UniProt Q9Y5N1); test: Inhibition of histamine H3 receptor (unknown origin) at 10 uM by radioligand binding assay relative to control
[12] = biological target: Alpha-2A adrenergic receptor (Homo sapiens) (UniProt P08913); test: Inhibition of alpha2A adrenergic receptor (unknown origin) at 10 uM by radioligand binding assay relative to control
[13] = biological target: Translocator protein (Homo sapiens) (UniProt P30536); test: Inhibition of PBR (unknown origin) at 10 uM by radioligand binding assay relative to control
[14] = biological target: Histamine H1 receptor (Homo sapiens) (UniProt P35367); test: Inhibition of histamine H1 receptor (unknown origin) at 10 uM by radioligand binding assay relative to control
[15] = biological target: 5-hydroxytryptamine receptor 6 (Homo sapiens) (UniProt P50406); test: Inhibition of 5-HT6 receptor (unknown origin) at 10 uM by radioligand binding assay relative to control
[16] = biological target: 5-hydroxytryptamine receptor 3A (Homo sapiens) (UniProt P46098); test: Inhibition of 5-HT3 receptor (unknown origin) at 10 uM by radioligand binding assay relative to control
[17] = biological target: Sodium-dependent noradrenaline transporter (Homo sapiens) (UniProt P23975); test: Inhibition of NET (unknown origin) at 10 uM by radioligand binding assay relative to control
[18] = biological target: D(1A) dopamine receptor (Homo sapiens) (UniProt P21728); test: Inhibition of dopamine D1 receptor (unknown origin) at 10 uM by radioligand binding assay relative to control
[19] = biological target: Muscarinic acetylcholine receptor M5 (Homo sapiens) (UniProt P08912); test: Inhibition of muscarinic M5 receptor (unknown origin) at 10 uM by radioligand binding assay relative to control
[20] = biological target: 5-hydroxytryptamine receptor 1A (Homo sapiens) (UniProt P08908); test: Inhibition of 5-HT1A receptor (unknown origin) at 10 uM by radioligand binding assay relative to control
[21] = biological target: Alpha-1A adrenergic receptor (Homo sapiens) (UniProt P35348); test: Inhibition of alpha1A adrenergic receptor (unknown origin) at 10 uM by radioligand binding assay relative to control
[22] = biological target: Beta-2 adrenergic receptor (Homo sapiens) (UniProt P07550); test: Inhibition of beta-2 adrenergic receptor (unknown origin) at 10 uM by radioligand binding assay relative to control
[23] = biological target: D(1B) dopamine receptor (Homo sapiens) (UniProt P21918); test: Inhibition of dopamine D5 receptor (unknown origin) at 10 uM by radioligand binding assay relative to control
[24] = biological target: 5-hydroxytryptamine receptor 2B (Homo sapiens) (UniProt P41595); test: Agonist activity at 5-HT2B receptor (unknown origin) expressed in Flp-In HEK cells assessed as stimulation of calcium mobilization at 10 uM relative to 5-HT; format: functional, cell-based; settings: HEK293
Method in brief: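 Agonist-mode calcium mobilization in Flp-In HEK cells expressing 5-HT2B, with test compound at 10 µM. Response expressed as percent of the maximal 5-HT response.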

[25] = biological target: Alpha-1D adrenergic receptor (Homo sapiens) (UniProt P25100); test: Inhibition of alpha1D adrenergic receptor (unknown origin) at 10 uM by radioligand binding assay relative to control
Rattus norvegicus = species: Rattus norvegicus; test: Inhibition of benzodiazepine receptor in rat brain at 10 uM by radioligand binding assay relative to control; format: tissue-based
[26] = biological target: Alpha-2C adrenergic receptor (Homo sapiens) (UniProt P18825); test: Inhibition of alpha2C adrenergic receptor (unknown origin) at 10 uM by radioligand binding assay relative to control
Homo sapiens = species: Homo sapiens; test: Inhibition of sigma-2 receptor (unknown origin) at 10 uM by radioligand binding assay relative to control

Sequence of 5-hydroxytryptamine receptor 2B (Homo sapiens) (P41595 whole entry): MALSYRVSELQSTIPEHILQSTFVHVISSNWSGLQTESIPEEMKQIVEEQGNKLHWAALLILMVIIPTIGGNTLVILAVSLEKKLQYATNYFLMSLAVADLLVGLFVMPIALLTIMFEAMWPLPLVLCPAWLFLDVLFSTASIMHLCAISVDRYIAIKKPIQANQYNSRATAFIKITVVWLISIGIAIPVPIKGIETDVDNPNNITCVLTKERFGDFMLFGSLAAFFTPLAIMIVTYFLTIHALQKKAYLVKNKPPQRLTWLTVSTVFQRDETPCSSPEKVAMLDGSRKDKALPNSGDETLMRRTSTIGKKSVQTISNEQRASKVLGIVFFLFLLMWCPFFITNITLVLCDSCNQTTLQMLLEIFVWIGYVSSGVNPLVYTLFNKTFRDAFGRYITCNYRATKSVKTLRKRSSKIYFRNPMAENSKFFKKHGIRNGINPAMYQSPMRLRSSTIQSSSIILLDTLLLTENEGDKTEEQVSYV
Sequence of 5-hydroxytryptamine receptor 2A (Homo sapiens) (P28223 whole entry): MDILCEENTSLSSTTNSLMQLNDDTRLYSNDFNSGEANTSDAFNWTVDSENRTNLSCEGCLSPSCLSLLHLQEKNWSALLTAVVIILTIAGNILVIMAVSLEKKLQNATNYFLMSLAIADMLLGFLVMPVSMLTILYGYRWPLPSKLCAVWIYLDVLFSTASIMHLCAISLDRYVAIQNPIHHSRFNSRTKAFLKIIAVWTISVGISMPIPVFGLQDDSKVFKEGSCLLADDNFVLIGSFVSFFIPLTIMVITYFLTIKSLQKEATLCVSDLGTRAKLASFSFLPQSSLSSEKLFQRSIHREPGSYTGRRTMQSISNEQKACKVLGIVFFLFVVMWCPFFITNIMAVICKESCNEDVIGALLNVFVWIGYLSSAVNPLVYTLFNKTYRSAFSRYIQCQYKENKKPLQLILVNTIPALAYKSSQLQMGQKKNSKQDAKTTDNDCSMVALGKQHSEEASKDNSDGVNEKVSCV
Sequence of Translocator protein (Homo sapiens) (P30536 whole entry): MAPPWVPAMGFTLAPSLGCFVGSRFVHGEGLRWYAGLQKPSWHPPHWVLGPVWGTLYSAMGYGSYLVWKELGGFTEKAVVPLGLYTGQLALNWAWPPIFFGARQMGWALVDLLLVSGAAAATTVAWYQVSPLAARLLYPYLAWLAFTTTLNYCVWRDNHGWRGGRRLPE
Sequence of Histamine H3 receptor (Homo sapiens) (Q9Y5N1 whole entry): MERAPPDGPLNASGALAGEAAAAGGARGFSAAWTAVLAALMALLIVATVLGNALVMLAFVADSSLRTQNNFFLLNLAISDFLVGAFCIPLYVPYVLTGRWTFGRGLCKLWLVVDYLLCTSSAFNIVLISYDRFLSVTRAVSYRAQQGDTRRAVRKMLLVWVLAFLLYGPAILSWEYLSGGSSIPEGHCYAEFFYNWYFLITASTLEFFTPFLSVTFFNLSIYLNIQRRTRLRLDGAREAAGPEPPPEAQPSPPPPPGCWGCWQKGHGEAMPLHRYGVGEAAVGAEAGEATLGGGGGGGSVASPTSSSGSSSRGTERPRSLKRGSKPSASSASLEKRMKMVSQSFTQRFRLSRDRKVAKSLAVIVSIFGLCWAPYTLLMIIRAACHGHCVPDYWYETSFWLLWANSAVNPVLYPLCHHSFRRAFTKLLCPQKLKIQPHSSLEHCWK
Sequence of Beta-2 adrenergic receptor (Homo sapiens) (P07550 whole entry, looked up): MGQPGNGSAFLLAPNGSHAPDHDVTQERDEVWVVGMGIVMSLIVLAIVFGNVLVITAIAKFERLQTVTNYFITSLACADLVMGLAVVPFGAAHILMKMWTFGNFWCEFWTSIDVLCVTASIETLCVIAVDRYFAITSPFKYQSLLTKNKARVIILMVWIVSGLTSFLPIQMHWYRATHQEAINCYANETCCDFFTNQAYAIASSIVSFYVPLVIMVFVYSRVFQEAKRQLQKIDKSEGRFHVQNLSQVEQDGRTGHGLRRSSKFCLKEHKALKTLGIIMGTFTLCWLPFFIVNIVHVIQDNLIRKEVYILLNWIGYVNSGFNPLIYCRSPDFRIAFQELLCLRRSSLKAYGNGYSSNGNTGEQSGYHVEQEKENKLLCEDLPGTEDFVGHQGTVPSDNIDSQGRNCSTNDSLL
Sequence of Muscarinic acetylcholine receptor M2 (Homo sapiens) (P08172 whole entry): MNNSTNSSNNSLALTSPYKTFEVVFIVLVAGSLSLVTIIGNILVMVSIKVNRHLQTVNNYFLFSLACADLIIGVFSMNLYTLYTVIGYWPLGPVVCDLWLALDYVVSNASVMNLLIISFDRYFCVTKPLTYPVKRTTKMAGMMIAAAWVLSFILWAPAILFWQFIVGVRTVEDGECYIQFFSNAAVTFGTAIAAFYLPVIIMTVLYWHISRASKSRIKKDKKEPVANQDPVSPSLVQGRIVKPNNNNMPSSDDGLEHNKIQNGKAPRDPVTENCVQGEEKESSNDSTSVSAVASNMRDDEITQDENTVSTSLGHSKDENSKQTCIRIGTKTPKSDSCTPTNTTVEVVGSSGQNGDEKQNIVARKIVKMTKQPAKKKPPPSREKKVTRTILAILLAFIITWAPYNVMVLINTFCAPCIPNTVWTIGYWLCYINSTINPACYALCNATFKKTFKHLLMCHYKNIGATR
Sequence of Histamine H1 receptor (Homo sapiens) (P35367 whole entry): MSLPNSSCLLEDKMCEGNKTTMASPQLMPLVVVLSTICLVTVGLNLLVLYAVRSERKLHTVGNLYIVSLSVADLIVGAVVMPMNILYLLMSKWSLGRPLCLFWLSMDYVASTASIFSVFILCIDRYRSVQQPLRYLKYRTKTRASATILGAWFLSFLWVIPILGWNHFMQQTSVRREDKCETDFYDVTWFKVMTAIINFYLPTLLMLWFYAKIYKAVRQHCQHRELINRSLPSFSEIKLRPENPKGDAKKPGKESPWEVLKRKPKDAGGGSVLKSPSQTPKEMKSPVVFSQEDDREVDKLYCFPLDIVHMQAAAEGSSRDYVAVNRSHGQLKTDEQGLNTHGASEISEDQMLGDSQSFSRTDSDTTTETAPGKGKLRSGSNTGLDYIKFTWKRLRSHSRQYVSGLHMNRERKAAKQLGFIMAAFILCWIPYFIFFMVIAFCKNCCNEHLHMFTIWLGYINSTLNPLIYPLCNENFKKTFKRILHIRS
Sequence of D(1A) dopamine receptor (Homo sapiens) (P21728 whole entry): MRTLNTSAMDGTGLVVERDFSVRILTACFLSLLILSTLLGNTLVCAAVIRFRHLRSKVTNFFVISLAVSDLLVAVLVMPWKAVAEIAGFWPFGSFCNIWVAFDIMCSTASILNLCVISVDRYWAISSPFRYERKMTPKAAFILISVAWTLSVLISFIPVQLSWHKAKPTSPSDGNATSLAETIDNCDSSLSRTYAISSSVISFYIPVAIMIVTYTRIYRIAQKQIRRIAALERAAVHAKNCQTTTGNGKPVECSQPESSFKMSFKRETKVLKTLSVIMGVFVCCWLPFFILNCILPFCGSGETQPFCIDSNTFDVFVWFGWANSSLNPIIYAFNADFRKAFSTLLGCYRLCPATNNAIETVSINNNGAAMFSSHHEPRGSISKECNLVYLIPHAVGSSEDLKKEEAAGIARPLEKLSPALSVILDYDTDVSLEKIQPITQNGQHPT
Sequence of Muscarinic acetylcholine receptor M5 (Homo sapiens) (P08912 whole entry): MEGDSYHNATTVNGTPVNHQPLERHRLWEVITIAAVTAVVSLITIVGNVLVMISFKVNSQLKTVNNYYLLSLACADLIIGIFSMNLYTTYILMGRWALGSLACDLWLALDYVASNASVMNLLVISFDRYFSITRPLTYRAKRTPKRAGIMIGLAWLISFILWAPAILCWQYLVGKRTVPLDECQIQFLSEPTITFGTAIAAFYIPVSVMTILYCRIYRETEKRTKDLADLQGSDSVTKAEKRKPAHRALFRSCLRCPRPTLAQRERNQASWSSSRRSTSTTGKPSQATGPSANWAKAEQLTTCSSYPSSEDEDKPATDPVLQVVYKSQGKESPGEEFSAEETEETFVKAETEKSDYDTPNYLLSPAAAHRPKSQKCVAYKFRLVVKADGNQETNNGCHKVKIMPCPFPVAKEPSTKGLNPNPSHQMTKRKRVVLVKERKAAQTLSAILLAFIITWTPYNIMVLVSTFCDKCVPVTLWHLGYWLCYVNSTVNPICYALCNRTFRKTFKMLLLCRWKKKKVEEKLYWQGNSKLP
Sequence of 5-hydroxytryptamine receptor 1D (Homo sapiens) (P28221 whole entry): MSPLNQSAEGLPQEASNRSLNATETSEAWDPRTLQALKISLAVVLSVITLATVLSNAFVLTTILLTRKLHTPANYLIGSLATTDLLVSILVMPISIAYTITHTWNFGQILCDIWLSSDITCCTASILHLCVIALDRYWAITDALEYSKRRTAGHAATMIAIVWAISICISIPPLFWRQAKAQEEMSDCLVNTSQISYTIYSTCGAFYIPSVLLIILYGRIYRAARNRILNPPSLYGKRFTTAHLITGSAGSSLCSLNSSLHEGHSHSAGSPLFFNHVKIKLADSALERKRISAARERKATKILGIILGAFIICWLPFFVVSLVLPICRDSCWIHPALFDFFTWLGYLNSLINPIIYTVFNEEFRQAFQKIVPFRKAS
Sequence of 5-hydroxytryptamine receptor 6 (Homo sapiens) (P50406 whole entry): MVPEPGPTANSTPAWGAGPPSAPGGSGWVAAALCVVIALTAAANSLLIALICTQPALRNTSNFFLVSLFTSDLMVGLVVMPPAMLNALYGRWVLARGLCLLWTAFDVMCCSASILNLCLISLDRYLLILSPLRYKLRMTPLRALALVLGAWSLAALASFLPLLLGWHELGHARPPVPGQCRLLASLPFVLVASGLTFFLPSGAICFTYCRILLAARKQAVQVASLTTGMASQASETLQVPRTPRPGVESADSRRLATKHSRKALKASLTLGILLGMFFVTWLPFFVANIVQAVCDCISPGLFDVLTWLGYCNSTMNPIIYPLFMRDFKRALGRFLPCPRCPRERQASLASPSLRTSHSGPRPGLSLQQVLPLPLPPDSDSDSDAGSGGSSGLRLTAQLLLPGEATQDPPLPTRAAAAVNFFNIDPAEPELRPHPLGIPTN

O=c1cc(Cc2cccs2)oc2cccc(O)c12
inhibition [1]: 23.5% | inhibition [2]: 31.5% | inhibition [3]: -4.5%

O=c1cc(CCc2cccs2)oc2cccc(O)c12
inhibition [1]: 19.6% | inhibition [2]: 74.8% | inhibition [3]: 1.4%

O=c1cc(CCCCc2ccccc2)oc2cccc(O)c12
inhibition [1]: 14.7% | inhibition [2]: 45.2% | inhibition [3]: 5.7%

O=c1cc(CCc2ccccc2)oc2cccc(O)c12
inhibition [4]: 4.3% | inhibition [5]: 2.9% | inhibition [6]: 17.4% | inhibition [7]: 28.9% | inhibition [8]: 35.9% | inhibition [9]: 1.8% | inhibition [10]: 3.7% | inhibition [11]: 15.9% | inhibition [12]: 22.2% | inhibition [13]: 2.8% | inhibition [14]: 13% | inhibition [15]: 5.8% | inhibition [16]: 61.7% | inhibition [17]: 34.6% | inhibition [18]: 24.7% | inhibition [19]: 19.3% | inhibition [20]: 5.4% | inhibition [21]: 16.9% | inhibition [22]: 1.4% | inhibition [23]: 0.4% | Activity [24]: 0.6% | inhibition [25]: 2.1% | inhibition (Rattus norvegicus): 0.1% | inhibition [26]: 32.7% | inhibition (Homo sapiens): 36.8%

O=c1cc(COc2ccccc2)oc2cccc(O)c12
inhibition [1]: 7.8% | inhibition [2]: 50% | inhibition [3]: 0.2%

O=c1cc(Cc2ccccc2)oc2cccc(O)c12
inhibition [1]: 24.8% | inhibition [2]: 30.6% | inhibition [3]: 1.4%

O=c1cc(CCCc2ccccc2)oc2cccc(O)c12
inhibition [1]: 7.9% | inhibition [2]: 70.4% | inhibition [3]: 5.4%
